Assay outcomes from PubChem.
Rows were chosen to be rich in hits. Some 0.4% of all compounds tested hit in one or more screens of this group.
ERp5 block: inhibitors of human ERp5. ERp5 insulin aggregation, absorbance 650 nm, 90 min. Q15084. inhibition, % at 9.99 µM. actives 0.05% (n = 350,000);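 active means mean replicate inhibition above about 25%, with every replicate also reaching it, limit read from the data, passing the limit was not always enough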
PDI turbidity: inhibitors of human protein disulfide isomerase | PDI insulin aggregation turbidity, A650, 90 min | inhibition, % at 10 µM | P07237 | actives 0.052% (n = 350,000) | AID 588391;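 active means mean inhibition across replicates of 30% or more, whatever share of single replicates reach that level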
Target sequence (P07237 whole entry, looked up): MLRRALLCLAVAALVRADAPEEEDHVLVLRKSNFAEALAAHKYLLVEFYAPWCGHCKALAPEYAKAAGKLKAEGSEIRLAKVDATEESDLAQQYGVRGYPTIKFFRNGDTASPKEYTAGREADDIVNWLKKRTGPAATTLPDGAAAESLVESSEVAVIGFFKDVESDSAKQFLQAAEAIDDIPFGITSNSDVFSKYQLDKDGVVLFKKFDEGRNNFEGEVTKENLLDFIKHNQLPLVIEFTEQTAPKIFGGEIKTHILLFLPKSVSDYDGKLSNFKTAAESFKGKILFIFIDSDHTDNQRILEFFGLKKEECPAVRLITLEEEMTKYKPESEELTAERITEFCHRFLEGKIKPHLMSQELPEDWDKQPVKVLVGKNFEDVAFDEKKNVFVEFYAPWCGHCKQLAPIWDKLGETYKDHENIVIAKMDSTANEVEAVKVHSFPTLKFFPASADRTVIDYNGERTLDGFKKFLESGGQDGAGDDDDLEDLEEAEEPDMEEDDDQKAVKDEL
TbMetRS inhib: Trypanosoma brucei MetRS inhibition. purified T. brucei MetRS, ATP depletion, Kinase-Glo luminescence. inhibition, % at 11.9 µM. actives 0.4% (n = 360,000);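 active means inhibition above a per-plate cutoff of the control wells' mean inhibition plus 3 SD, cut at about 5.5% in these data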;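 further: 0% = DMSO wells median and 100% = median of wells with control inhibitor compound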
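technique = Kinase-Glo luminescence, ATP depletion format | system = purified MetRS (methionyl-tRNA synthetase) enzyme from Trypanosoma brucei | timing = 15 min preincubation, 2 h reaction, all 25 °C | evaluation = percent inhibition versus plate control medians | dosing = single dose, 11.9 µM final nominal, 0.9% final DMSO | also added = substrates ATP, L-methionine and bulk Escherichia coli tRNA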
Active calls of the source: *; . = not tested or not shown.

SMILES	ERp5 block	PDI turbidity	TbMetRS inhib
CCN1C/C(=C/c2ccc(OC)c(O)c2)C(=O)/C(=C/c2ccc(OC)c(O)c2)C1	1.1	4.4	-0.6
CN(C)C(=O)CSc1nnc([C@H](Cc2ccccc2)NC(=O)OC(C)(C)C)o1	3.2	10.6	-0.4
C[C@@H]1CN([C@H](C)CO)C(=O)c2cc(-c3cccc(C#N)c3)cnc2O[C@H]1CN(C)Cc1cncnc1	75.3*	.	.
COc1ccccc1S(=O)(=O)N1CC[C@@H]2[C@H](CO)Nc3ccc(-c4ccc(F)cc4)cc3[C@@H]21	-4.9	.	.
CN(C)S(=O)(=O)c1ccc(Cl)c(NC(=O)CSc2nnnn2-c2ccc(O)cc2)c1	0.7	41.2*	0.2
O=C(C[C@H]1C=C[C@H](NC(=O)C2CC2)[C@@H](CO)O1)NC1CCC1	-1.6	.	.
COc1ccc(CN2C[C@H](O)COC[C@H]3O[C@@H](CC(=O)N4CCc5ccccc5C4)CC[C@@H]32)cc1	-2.7	.	.
c1ccc2c(c1)CSc1ccccc1N2	1.8	2.7	0.7
COCCNC(=O)C[C@@H]1C[C@H]2c3cc(NC(=O)NC4CCCC4)ccc3O[C@H]2[C@@H](CO)O1	81.7*	.	.
Cc1ccc2ncnc(NCCCN3CCOCC3)c2c1	.	-4.7	0.2
CNC[C@@H]1Oc2c(NS(C)(=O)=O)cccc2C(=O)N([C@H](C)CO)C[C@@H]1C	-0.4	.	.
Cc1c(-n2cc(C(=O)c3cc(Br)ccc3O)cc(C#N)c2=O)c(=O)n(-c2ccccc2)n1C	.	35.2*	-1.1
CC(=O)N1[C@@H]2c3ccc(C4=CCCC4)c(=O)n3C[C@H]1[C@H](CO)[C@H]2C(=O)NC1CCCC1	1.3	.	.
Nc1nc(Cl)cc(N2CCC(c3cc(-c4ccc(Cl)cc4Cl)n[nH]3)CC2)n1	.	-3.9	21.0*
O=C(NCc1nc2ccccc2[nH]1)C1=C[C@H](C2CC2)C[C@H](OCCCCO)O1	-1.4	.	-0.2
C[C@H](NC(=O)N(C)C[C@@H]1OCc2ccccc2-c2ccccc2C(=O)N([C@@H](C)CO)C[C@@H]1C)c1ccccc1	0.7	.	.
O=C(NCc1ccccc1)C1=C[C@H](c2ccc3c(c2)OCO3)C[C@H](OCCCCO)O1	1.5	2.2	0.1
S=C(NCCSCc1ccc(Cl)cc1Cl)Nc1ccccc1	.	6.3	69.7*
CN(C)C(=O)C[C@H]1C[C@H]2c3cc(NS(C)(=O)=O)ccc3O[C@H]2[C@H](CO)O1	68.2*	.	.
CCNC(=O)C[C@@H]1CC[C@@H]2[C@@H](COc3ccc(NS(=O)(=O)c4ccccc4C)cc3C(=O)N2C)O1	-1.7	.	.
COc1ccc(C2c3ccc(O)cc3Oc3ncn(CCCO)c(=N)c32)cc1 (configuration not stated)	-3.6	43.5*	2.0
Cc1ccc(S(=O)(=O)C=CS(=O)(=O)c2ccc(C)cc2)cc1	31.5*	3.7	-0.1
CCOc1ccc2[nH]c3c(N4CCN(c5ccccn5)CC4)ncnc3c2c1	.	-4.2	-0.1
O=C(CCN1C(=O)/C(=C\c2ccccc2)SC1=S)NCCCN1CCOCC1	26.4*	3.9	0.9
CCCCCCCCCCCCCCCC[N+](C)(C)Cc1ccc(F)cc1	-16.4	41.2*	-0.5
SMILES	ERp5 block	PDI turbidity	TbMetRS inhib
O=C1CCCN1CCCn1cnc2c([nH]c3ccc(F)cc32)c1=O	.	-8.2	0.0
O=C(C[C@H]1C=C[C@@H](NC(=O)c2cccnc2)[C@H](CO)O1)NCc1ccncn1	-6.1	.	.
CNC(=O)C[C@@H]1CC[C@H]2[C@H](COc3ccc(NC(=O)Nc4ccccc4OC)cc3C(=O)N2C)O1	1.4	.	.
CC(C)(C)[S@](=O)N1Cc2cc(C(=O)NCCN3CCCCC3)nc(-c3cccc(-c4ccc(C#N)cc4)c3)c2[C@@H]1CCO	-4.5	.	.
Cc1n[nH]c(=O)c2c(NC(=O)CSc3nnnn3-c3ccccc3)oc(C)c12	-5.4	1.7	-0.6
CNC[C@@H]1Oc2ncc(C#Cc3ccc(OC)c(OC)c3)cc2C(=O)N([C@H](C)CO)C[C@@H]1C	1.8	.	.
COc1ccc(NC(=O)Nc2ccc3c(c2)C(=O)N([C@H](C)CO)C[C@H](C)[C@H](CN(C)Cc2ccc(Cl)c(Cl)c2)O3)cc1	3.3	.	.
CO[C@H]1CN(C)C(=O)c2cc(NC(=O)c3cnccn3)ccc2OC[C@@H](C)N(C(C)=O)C[C@@H]1C	3.5	.	.
CN1CCN(Cc2nc3ccccc3c(=O)n2Cc2nc(-c3cccc([N+](=O)[O-])c3)cs2)CC1	-1.2	14.4	-0.7
CCOc1cc(/C=C2\SC(=S)N(C(C(=O)O)c3ccccc3)C2=O)ccc1O (configuration not stated)	0.1	34.6*	3.5
C[C@@H]1CN([C@@H](C)CO)C(=O)c2cc(NC(=O)Nc3cccc4ccccc34)ccc2O[C@@H](C)CCCCO[C@H]1CN(C)C(=O)Cc1ccccc1	1.2	.	.
